Laboratory results as given in ChEMBL document CHEMBL4038284, “Synthesis of novel quinoline-based 4,5-dihydro-1H-pyrazoles as potential anticancer, antifungal, antibacterial and antiprotozoal agents” (Eur J Med Chem, 2017).
≈ marks a conversion by molar mass, not a printed value.

Tests used:
Cryptococcus neoformans [1] = test: Growth inhibition of Cryptococcus neoformans ATCC 32264 at 125 ug/ml incubated for 48 hrs under dark condition by broth microdilution method relative to control; type: functional; conditions: ATCC 32264, 48 h, read-out: GI
Summary of the method: (§1)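 CLSI M27-A3 broth microdilution in RPMI-1640, DMSO ≤1%. Inoculum 1-5 × 10^3 CFU/mL. Incubated 48 h at 30 °C, dark. % inhibition = 100 − (OD405 test − sterility control)/(OD405 growth control − sterility control), with growth and sterility control wells. Triplicate.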

Escherichia coli = test: Antibacterial activity against Escherichia coli ATCC 25922 after 24 hrs by resazurin dye based microdilution assay; type: functional; conditions: ATCC 25922, 24 h
Summary of the method: (§2)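 MIC taken as the lowest concentration giving visible inhibition and/or by resazurin (1 mg/mL). Gentamicin was the control. Run in duplicate, repeated at least three times.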

Cryptococcus neoformans [2] = test: Antifungal activity against Cryptococcus neoformans ATCC 32264 incubated for 48 hrs under dark condition by broth microdilution method; type: functional; conditions: ATCC 32264, 48 h
Summary of the method: (§3)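 CLSI M27-A3 broth microdilution in RPMI-1640, DMSO ≤1%, compounds at 250-0.98 µg/mL final. Inoculum 1-5 × 10^3 CFU/mL. Incubated 48 h at 30 °C in a moist dark chamber, read at OD405. MIC80 and MIC50 taken from % inhibition dose-response curves (mean ± SEM, triplicate). Amphotericin B was the positive control.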

Candida albicans [3] = test: Growth inhibition of Candida albicans ATCC 10231 at 7.8 ug/ml incubated for 48 hrs under dark condition by broth microdilution method relative to control; type: functional; conditions: ATCC 10231, 48 h, read-out: GI; summary of the method: as §1
Candida albicans [4] = test: Growth inhibition of Candida albicans ATCC 10231 at 250 ug/ml incubated for 48 hrs under dark condition by broth microdilution method relative to control; type: functional; conditions: ATCC 10231, 48 h, read-out: GI; summary of the method: as §1
Cryptococcus neoformans [5] = test: Growth inhibition of Cryptococcus neoformans ATCC 32264 at 31.25 ug/ml incubated for 48 hrs under dark condition by broth microdilution method relative to control; type: functional; conditions: ATCC 32264, 48 h, read-out: GI; summary of the method: as §1
Plasmodium falciparum = test: Antiplasmodial activity against chloroquine-sensitive Plasmodium falciparum 3D7 assessed as reduction in parasitic LDH activity after 48 hrs by Malstat reagent based […] method; type: functional; conditions: 3D7, 48 h
Summary of the method: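 Unsynchronized P. falciparum 3D7 at 0.5% parasitemia and 1% hematocrit in RPMI with 3% Albumax II. Exposed to 100, 25, 6.25 and 1.56 µg/mL for 48 h at 37 °C under 90% N2/5% CO2/5% O2. After three freeze-thaw cycles, LDH measured with Malstat and NBT/PES, 1 h in the dark, read at 650 nm. IC50 by Probit; triplicate, ≥2 experiments.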

Cryptococcus neoformans [6] = test: Growth inhibition of Cryptococcus neoformans ATCC 32264 at 3.4 ug/ml incubated for 48 hrs under dark condition by broth microdilution method relative to control; type: functional; conditions: ATCC 32264, 48 h, read-out: GI
Staphylococcus aureus [7] = test: Antibacterial activity against vancomycin-intermediate Staphylococcus aureus after 24 hrs by resazurin dye based microdilution assay; type: functional; summary of the method: as §2
Candida albicans [8] = test: Growth inhibition of Candida albicans ATCC 10231 at 3.4 ug/ml incubated for 48 hrs under dark condition by broth microdilution method relative to control; type: functional; conditions: ATCC 10231, 48 h, read-out: GI
Candida albicans [9] = test: Growth inhibition of Candida albicans ATCC 10231 at 125 ug/ml incubated for 48 hrs under dark condition by broth microdilution method relative to control; type: functional; conditions: ATCC 10231, 48 h, read-out: GI; summary of the method: as §1
Candida albicans [10] = test: Growth inhibition of Candida albicans ATCC 10231 at 31.25 ug/ml incubated for 48 hrs under dark condition by broth microdilution method relative to control; type: functional; conditions: ATCC 10231, 48 h, read-out: GI; summary of the method: as §1
Cryptococcus neoformans [11] = test: Growth inhibition of Cryptococcus neoformans ATCC 32264 at 15.62 ug/ml incubated for 48 hrs under dark condition by broth microdilution method relative to control; type: functional; conditions: ATCC 32264, 48 h, read-out: GI; summary of the method: as §1
Candida albicans [12] = test: Antifungal activity against Candida albicans ATCC 10231 incubated for 48 hrs under dark condition by broth microdilution method; type: functional; conditions: ATCC 10231, 48 h; summary of the method: as §3
Cryptococcus neoformans [13] = test: Growth inhibition of Cryptococcus neoformans ATCC 32264 at 7.8 ug/ml incubated for 48 hrs under dark condition by broth microdilution method relative to control; type: functional; conditions: ATCC 32264, 48 h, read-out: GI; summary of the method: as §1
Candida albicans [14] = test: Growth inhibition of Candida albicans ATCC 10231 at 15.62 ug/ml incubated for 48 hrs under dark condition by broth microdilution method relative to control; type: functional; conditions: ATCC 10231, 48 h, read-out: GI; summary of the method: as §1
Trypanosoma cruzi = test: Antitrypanosomal activity against Trypanosoma cruzi Tulahuen intracellular amastigote harboring LacZ infected in human U937 cells after 72 hrs by CPRG/Nonidet reagent based spectrophotometric method; type: functional, cell-based; conditions: U-937, 72 h
Summary of the method: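 U-937 cells at 2.5 × 10^5 cells/mL in RPMI-1640 with 10% serum and 0.1 µg/mL PMA were infected with β-galactosidase-transfected Tulahuen epimastigotes at 5 parasites per cell. Infected cells were exposed to 50, 12.5, 3.125 and 0.78 µg/mL for 72 h. CPRG (100 uM) and 0.1% Nonidet P-40 were added for 3 h, read at 570 nm. EC50 by Probit. Triplicate, at least two experiments; benznidazole as reference.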

Klebsiella pneumoniae [15] = test: Antibacterial activity against ESBL positive Klebsiella pneumoniae ATCC 700603 after 24 hrs by resazurin dye based microdilution assay; type: functional; conditions: Klebsiella pneumoniae, 700603, 24 h; summary of the method: as §2
Staphylococcus aureus [16] = test: Antibacterial activity against methicillin-resistant Staphylococcus aureus ATCC 43300 after 24 hrs by resazurin dye based microdilution assay; type: functional; conditions: ATCC 43300, 24 h
Summary of the method: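 Broth microdilution in Mueller Hinton broth, inoculum 5 × 10^5 – 8 × 10^5. Compound stocks diluted in MHB with 5% DMSO and 0.1% Tween 80. Incubation 24 h at 35-37 °C. MIC is the lowest concentration with visible growth inhibition and/or by resazurin (1 mg/mL) read-out. Gentamicin as control. Run in duplicate, replicated at least three times.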

Cryptococcus neoformans [17] = test: Growth inhibition of Cryptococcus neoformans ATCC 32264 at 250 ug/ml incubated for 48 hrs under dark condition by broth microdilution method relative to control; type: functional; conditions: ATCC 32264, 48 h, read-out: GI; summary of the method: as §1
U-937 = test: Cytotoxicity against human U937 cells after 72 hrs by MTT assay; type: cell-based; conditions: u-937, 72 h
Summary of the method: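 Exponentially growing U-937 at 1 × 10^5 cells/mL in RPMI-1640 with 10% FBS were exposed to 200, 50, 12.5 and 3.125 µg/mL for 72 h at 37 °C, 5% CO2. MTT for 3 h, stopped with isopropanol/SDS, formazan read at 570 nm, blank-corrected. LC50 by Probit from % viability against untreated cells. Triplicate, at least two independent experiments.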

Candida albicans [18] = test: Growth inhibition of Candida albicans ATCC 10231 at 62.5 ug/ml incubated for 48 hrs under dark condition by broth microdilution method relative to control; type: functional; conditions: ATCC 10231, 48 h, read-out: GI; summary of the method: as §1
Pseudomonas aeruginosa = test: Antibacterial activity against Pseudomonas aeruginosa ATCC 27853 after 24 hrs by resazurin dye based microdilution assay; type: functional; conditions: ATCC 27853, 24 h; summary of the method: as §2
Cryptococcus neoformans [19] = test: Growth inhibition of Cryptococcus neoformans ATCC 32264 at 62.5 ug/ml incubated for 48 hrs under dark condition by broth microdilution method relative to control; type: functional; conditions: ATCC 32264, 48 h, read-out: GI; summary of the method: as §1
Leishmania panamensis = test: Antileshmanial activity against EpiR/GFP fused Leishmania panamensis MHOM/CO/87/UA140 intracellular amastigotes infected in human […] cells after 72 hrs by flow cytometric method; type: functional, cell-based; conditions: MHOM/CO/87/UA140, 72 h
Summary of the method: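 PMA-treated U-937 cells (3 × 10^5 cells/mL) infected with stationary-phase GFP L. panamensis promastigotes (15:1), 3 h at 34 °C, then washed. After 24 h, compounds added at 50, 12.5, 3.125 and 0.78 µg/mL for 72 h at 37 °C. EC50 by Probit; triplicate, two experiments.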

Staphylococcus aureus [20] = test: Antibacterial activity against methicillin-sensitive Staphylococcus aureus ATCC 25923 after 24 hrs by resazurin dye based microdilution assay; type: functional; conditions: ATCC 25923, 24 h; summary of the method: as §2
Klebsiella pneumoniae [21] = test: Antibacterial activity against carbapenemase positive Klebsiella pneumoniae BAA 1705 after 24 hrs by resazurin dye based microdilution assay; type: functional; conditions: BAA 1705, 24 h; summary of the method: as §2
Neisseria gonorrhoeae = test: Antibacterial activity against beta lactamase positive Neisseria gonorrhoeae ATCC 31426 by oxidase test; type: functional
Summary of the method: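 Agar dilution MIC on GC agar with 1% isovitalex containing increasing compound concentrations. Plates inoculated with about 1×10^4 CFU (5 µL). MIC is the lowest concentration that inhibited growth, with growth confirmed by oxidase test. Run in duplicate, repeated at least three times.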

In the case of Clc1cc(Cl)cc(N2N=C(c3ccc(Br)cc3)CC2c2cccc(Nc3ccnc4cc(Cl)ccc34)c2)c1 (stereo not given), the inhibition of growth at 125 µg/mL (Cryptococcus neoformans [1]) is reported as 0%, the MIC (Escherichia coli) is reported as greater than 1000 µg/mL and the MIC50 (Cryptococcus neoformans [2]) is reported as no less than 250 µg/mL. The MIC80 (Cryptococcus neoformans [2]) was no less than 250 µg/mL, the inhibition of growth at 7.8 µg/mL (Candida albicans [3]) was 1.43% and the inhibition of growth at 250 µg/mL (Candida albicans [4]) was 13.7%. The inhibition of growth at 31.25 µg/mL (Cryptococcus neoformans [5]) was 0%, the EC50 (Plasmodium falciparum) was 14.4 µg/mL (≈ 23.1 µM) and the inhibition of growth at 3.4 µg/mL (Cryptococcus neoformans [6]) was 0%. It also gave an MIC (Staphylococcus aureus [7]) greater than 1000 µg/mL, an inhibition of growth at 3.4 µg/mL (Candida albicans [8]) of 0% and an inhibition of growth at 125 µg/mL (Candida albicans [9]) of 7.23%. It also gave an inhibition of growth at 31.25 µg/mL (Candida albicans [10]) of 2.07%, an inhibition of growth at 15.62 µg/mL (Cryptococcus neoformans [11]) of 0% and an MIC50 (Candida albicans [12]) of no less than 250 µg/mL. It also gave an MIC80 (Candida albicans [12]) of no less than 250 µg/mL, an inhibition of growth at 7.8 µg/mL (Cryptococcus neoformans [13]) of 0% and an inhibition of growth at 15.62 µg/mL (Candida albicans [14]) of 1.92%. It also gave an EC50 (Trypanosoma cruzi) of 28.3 µg/mL (≈ 45.4 µM), an MIC (Klebsiella pneumoniae [15]) greater than 1000 µg/mL and an MIC (Staphylococcus aureus [16]) greater than 1000 µg/mL. It also gave an inhibition of growth at 250 µg/mL (Cryptococcus neoformans [17]) of 13.3%, an LC50 (U-937) greater than 200 µg/mL and an inhibition of growth at 62.5 µg/mL (Candida albicans [18]) of 4.45%. For the same molecule, the MIC (Pseudomonas aeruginosa) was greater than 1000 µg/mL, the inhibition of growth at 62.5 µg/mL (Cryptococcus neoformans [19]) was 0% and the EC50 (Leishmania panamensis) was 2.77 µg/mL (≈ 4.45 µM). It also gave an MIC (Staphylococcus aureus [20]) greater than 1000 µg/mL, an MIC (Klebsiella pneumoniae [21]) greater than 1000 µg/mL and an MIC (Neisseria gonorrhoeae) greater than 1000 µg/mL.
